The subject of experiment [1] is Bacillus subtilis. Put plainly: Antibacterial activity against penicillin-susceptible Bacillus subtilis ATCC 9372 incubated for 24 hrs by tube-dilution method. Conditions: ATCC 9372, 24 h. The class given is functional. The essentials: (§1)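 MIC by tube dilution per NCCLS; B. subtilis ATCC9372, E. coli ATCC25922, P. aeruginosa ATCC27853 and S. aureus ATCC25923 are penicillin-susceptible strains.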

For experiment [2], the system named is Escherichia coli. Put plainly: Antibacterial activity against penicillin-susceptible Escherichia coli ATCC 25922 incubated for 24 hrs by tube-dilution method. The format is functional. As to conditions: ATCC 25922, 24 h. In a few lines:
as §1

The test system of experiment [3] is Pseudomonas aeruginosa. Nature of the experiment: Antibacterial activity against penicillin-susceptible Pseudomonas aeruginosa ATCC 27853 incubated for 24 hrs by tube-dilution method. Conditions: ATCC 27853, 24 h. The format is functional. The essentials:
as §1

Experiment [4] deals with Staphylococcus aureus. Put plainly: Antibacterial activity against penicillin-susceptible Staphylococcus aureus ATCC 25923 incubated for 24 hrs by tube-dilution method. The class given is functional. Conditions: ATCC 25923, 24 h. The essentials:
as §1

The subject of experiment [5] is Staphylococcus aureus. Put plainly: Antibacterial activity against […] Staphylococcus aureus ATCC 29213 incubated for 24 hrs by tube-dilution method. As to conditions: ATCC 29213, 24 h. The format is functional. The essentials: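 Broth tube-dilution MIC run as NCCLS recommends, against the […] S. aureus strain ATCC29213.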
Experiment [6] deals with Staphylococcus aureus. Put plainly: Antibacterial activity against penicillin-resistant Staphylococcus aureus clinical isolates incubated for 24 hrs by tube-dilution method. The class given is functional.
Experiment [7] deals with Staphylococcus epidermidis. Put plainly: Antibacterial activity against penicillin-resistant Staphylococcus epidermidis clinical isolates incubated for 24 hrs by tube-dilution method. The format is functional.
Experiment [8] concerns Streptococcus pyogenes. Put plainly: Antibacterial activity against penicillin-susceptible Streptococcus pyogenes clinical isolates incubated for 24 hrs by tube-dilution method. The format is functional.
Experiment [9] has as its system Streptococcus pyogenes. Put plainly: Antibacterial activity against penicillin-resistant Streptococcus pyogenes clinical isolates incubated for 24 hrs by tube-dilution method. The format is functional.
Experiment [10] concerns Bacillus subtilis. Nature of the experiment: Inhibition of FtsZ in penicillin-susceptible Bacillus subtilis ATCC 9372 assessed as lowest drug concentration causing inhibition of cell division incubated for 5 hrs by phase-contrast light microscopy. In a few lines: (§2)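 Cell division inhibition judged from bacterial cell morphology under phase-contrast light microscopy, scored as lowest concentration altering division; penicillin-susceptible strains B. subtilis ATCC9372, E. coli ATCC25922, P. aeruginosa ATCC27853, S. aureus ATCC25923.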

The subject of experiment [11] is Streptococcus pyogenes. Nature of the experiment: Potency index, ratio of MIC for oxacillin sodium to MIC for test compound against penicillin-susceptible Streptococcus pyogenes clinical isolates incubated for 24 hrs by tube-dilution method. The class given is functional.
The subject of experiment [12] is Escherichia coli. Put plainly: Inhibition of FtsZ in penicillin-susceptible Escherichia coli ATCC 25922 assessed as lowest drug concentration causing inhibition of cell division incubated for 5 hrs by phase-contrast light microscopy. In a few lines:
as §2

Experiment [13] has as its system Pseudomonas aeruginosa. Nature of the experiment: Inhibition of FtsZ in penicillin-susceptible Pseudomonas aeruginosa ATCC 27853 assessed as lowest drug concentration causing inhibition of cell division incubated for 5 hrs by phase-contrast light microscopy. In a few lines: as §2
Experiment [14] concerns Streptococcus pyogenes. Nature of the experiment: Potency index, ratio of MIC for sanguinarine to MIC for test compound against penicillin-susceptible Streptococcus pyogenes clinical isolates incubated for 24 hrs by tube-dilution method. The format is functional.
For experiment [15], the system named is Staphylococcus aureus. Nature of the experiment: Inhibition of FtsZ in penicillin-susceptible Staphylococcus aureus ATCC 25923 assessed as lowest drug concentration causing inhibition of cell division incubated for 5 hrs by phase-contrast light microscopy. The essentials:
as §2

In experiment [16] the test system is Bacillus subtilis. Nature of the experiment: Potency index, ratio of MIC for curcumin to MIC for test compound against penicillin-susceptible Bacillus subtilis ATCC 9372 incubated for 24 hrs by tube-dilution method. The format is functional.
The subject of experiment [17] is Bacillus subtilis. Nature of the experiment: Potency index, ratio of MIC for sanguinarine to MIC for test compound against penicillin-susceptible Bacillus subtilis ATCC 9372 incubated for 24 hrs by tube-dilution method. The class given is functional.
Experiment [18] relates to Bacillus subtilis. Put plainly: Potency index, ratio of MIC for ciprofloxaxin to MIC for test compound against penicillin-susceptible Bacillus subtilis ATCC 9372 incubated for 24 hrs by tube-dilution method. The format is functional.
Experiment [19] has as its system Bacillus subtilis. Nature of the experiment: Potency index, ratio of MIC for oxacillin sodium to MIC for test compound against penicillin-susceptible Bacillus subtilis ATCC 9372 incubated for 24 hrs by tube-dilution method. The format is functional.
The species entered for experiment [20] is Sus scrofa. Put plainly: Induction of porcine tubulin polymerisation at 2 times MIC for penicillin-resistant Staphylococcus aureus by fluorescence microscopy. The essentials: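 Polymerisation of mammalian tubulin measured with a commercial tubulin assay kit, read by fluorescence of the kit reporter, with paclitaxel as the positive control for enhanced polymerisation.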

The species named for experiment [21] is Sus scrofa. Put plainly: Inhibition of porcine tubulin polymerisation at 32 ug/ml by fluorescence microscopy. In a few lines: (§3)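 Polymerisation of mammalian tubulin followed with a commercial tubulin assay kit using a fluorescent reporter; compounds tested at 32 µg/mL or 256 µg/mL, paclitaxel as positive control.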
The species entered for experiment [22] is Sus scrofa. Nature of the experiment: Inhibition of porcine tubulin polymerisation at 256 ug/ml by fluorescence microscopy. In a few lines: as §3
Experiment [23] deals with Staphylococcus aureus. Nature of the experiment: Inhibition of FtsZ in penicillin-susceptible Staphylococcus aureus ATCC 25923 assessed as inhibition of cell division at […] incubated for 5 hrs by phase-contrast light microscopy.
Experiment [24] deals with Bacillus subtilis. Nature of the experiment: Inhibition of FtsZ in penicillin-susceptible Bacillus subtilis ATCC 9372 assessed as inhibition of cell division at […] incubated for 5 hrs by phase-contrast light microscopy.
The subject of experiment [25] is Staphylococcus aureus. Put plainly: Potency index, ratio of MIC for curcumin to MIC for test compound against […] Staphylococcus aureus ATCC 29213 incubated for 24 hrs by tube-dilution method. The class given is functional.
For experiment [26], the system named is Staphylococcus aureus. Put plainly: Potency index, ratio of MIC for oxacillin sodium to MIC for test compound against […] Staphylococcus aureus ATCC 29213 incubated for 24 hrs by tube-dilution method. The class given is functional.

The source made the active and inactive calls. No cut-off for these calls is given here.

As for `CC(C)c1cccc2c3ccccc3c[n+](C)c12.[Cl-]`, the MIC was 4 µg/mL against Bacillus subtilis [1]; more than 128 µg/mL against Escherichia coli [2]; more than 128 µg/mL with Pseudomonas aeruginosa [3]; 8 µg/mL in the experiment on Staphylococcus aureus [4]; 64 µg/mL with Staphylococcus aureus [5]; 16 µg/mL in the experiment on Staphylococcus aureus [6]. Besides, the MIC is 64 µg/mL in [7]; 4 µg/mL with Streptococcus pyogenes [8]; 8 µg/mL in the experiment on Streptococcus pyogenes [9]; 4 µg/mL with Bacillus subtilis [10]; more than 128 µg/mL in the experiment with Escherichia coli [12]; more than 128 µg/mL in the experiment on Pseudomonas aeruginosa [13]. In addition, in the experiment on Staphylococcus aureus [15], the MIC amounted to 8 µg/mL. Besides, the Ratio with Streptococcus pyogenes [11] was found to be 4; with Streptococcus pyogenes [14], 2; in the experiment on Bacillus subtilis [16], 8; with Bacillus subtilis [17], 2; in the experiment with Bacillus subtilis [18], 2; with Bacillus subtilis [19] it was 2. The result in the experiment listed under Sus scrofa [20] was inactive. In addition, the inhibition entry in the experiment listed under Sus scrofa [21] was “Active”.
As for `C[n+]1cc2ccccc2c2cc(OC(F)(F)F)ccc21.[Cl-]`, the MIC was 128 µg/mL against Bacillus subtilis [1]; more than 128 µg/mL in the experiment with Escherichia coli [2]; more than 128 µg/mL against Pseudomonas aeruginosa [3]; 128 µg/mL against Staphylococcus aureus [4]; more than 128 µg/mL against Staphylococcus aureus [5]; 128 µg/mL with Staphylococcus aureus [6]. In addition, the MIC in experiment [7] is 128 µg/mL; against Streptococcus pyogenes [8], 128 µg/mL; in the experiment with Streptococcus pyogenes [9], 128 µg/mL; with Bacillus subtilis [10], 64 µg/mL; in the experiment with Escherichia coli [12] it was more than 128 µg/mL; in the experiment on Pseudomonas aeruginosa [13] it was more than 128 µg/mL. Also, the MIC in the experiment with Staphylococcus aureus [15] is 128 µg/mL. In addition, the result in the experiment filed under Sus scrofa [20] was inactive. Besides, in the experiment filed under Sus scrofa [22], the inhibition entry was “Active”.
On to `C[n+]1cc2ccccc2c2cccc(OC(F)(F)F)c21.[Cl-]`, for which the MIC against Bacillus subtilis [1] was 4 µg/mL; against Escherichia coli [2], more than 128 µg/mL; against Pseudomonas aeruginosa [3], more than 128 µg/mL; with Staphylococcus aureus [4], 16 µg/mL; in the experiment with Staphylococcus aureus [5], 64 µg/mL; in the experiment with Staphylococcus aureus [6], 8 µg/mL. Besides, the MIC in experiment [7] was 32 µg/mL; with Streptococcus pyogenes [8], 4 µg/mL; with Streptococcus pyogenes [9], 8 µg/mL; in the experiment with Bacillus subtilis [10], 4 µg/mL; with Escherichia coli [12], more than 128 µg/mL; in the experiment on Pseudomonas aeruginosa [13], more than 128 µg/mL. Moreover, the MIC with Staphylococcus aureus [15] stood at 16 µg/mL. The Ratio with Streptococcus pyogenes [11] amounted to 4; with Streptococcus pyogenes [14] it was 2; with Bacillus subtilis [16], 8; in the experiment with Bacillus subtilis [17], 2; in the experiment on Bacillus subtilis [18], 2; in the experiment with Bacillus subtilis [19], 2. The inhibition entry in the experiment on Staphylococcus aureus [23] and in the experiment on Bacillus subtilis [24] was “Active” in each case. Moreover, the outcome in the experiment filed under Sus scrofa [20] was inactive.
Consider `CSc1cccc2c3ccccc3c[n+](C)c12.[Cl-]`, for which the MIC against Bacillus subtilis [1] is 8 µg/mL; in the experiment on Escherichia coli [2] it was more than 128 µg/mL; against Pseudomonas aeruginosa [3], more than 128 µg/mL; against Staphylococcus aureus [4], 16 µg/mL; against Staphylococcus aureus [5], 16 µg/mL; in the experiment on Staphylococcus aureus [6] it was 8 µg/mL. The MIC was more than 128 µg/mL in [7]; 8 µg/mL with Streptococcus pyogenes [8]; 8 µg/mL against Streptococcus pyogenes [9]; 8 µg/mL in the experiment on Bacillus subtilis [10]; 128 µg/mL with Escherichia coli [12]; more than 128 µg/mL in the experiment on Pseudomonas aeruginosa [13]. Moreover, in the experiment on Staphylococcus aureus [15], the MIC stood at 16 µg/mL. Moreover, the Ratio in the experiment on Staphylococcus aureus [25] and in the experiment with Staphylococcus aureus [26] was 8 in each case. Moreover, in the experiment listed under Sus scrofa [20], the outcome was inactive.
